# KCNQ1 pot: potentiates or activates the human KCNQ1 potassium channel | P51787 | CHO-K1 KCNQ1, thallium flux FluxOR fluorescence; stronger effect = higher value | B-score at 10 µM | hit rate 0.35% among 310,000 | AID 2648;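 active = fluorescence ratio B-score, a plate-corrected score, at least three library SD, with initial intensity B-score within 5 SD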
#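 System: CHO-K1 cells stably expressing KCNQ1 / Medium: assay buffer for compound exposure, DMSO matched across wells / Reagent: thallium- and potassium-containing depolarizing buffer / Compound: one concentration, matched DMSO / Incubation: 20 min compound pretreatment at room temperature / Measured by: kinetic FluxOR fluorescence, 10 s baseline plus 110 s post-stimulus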
# KCNK9 block: blocks the human KCNK9 two-pore domain potassium channel; Q9NPC2; HEK293 KCNK9, FluxOR thallium flux fluorescence; stronger effect = lower value; B-score at 10 µM; hit rate 1.2% among 310,000;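 active = ratio B-score over 3 SD below the library mean, with starting fluorescence within 5 SD of its mean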;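 note: negative B-score means less thallium flux so channel inhibition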
# KCNQ1 inh: blocks the human KCNQ1 potassium channel; AID 2642; hit rate 1.3% among 310,000; P51787; B-score at 10 µM; CHO-K1 KCNQ1, FluxOR thallium flux fluorescence; stronger effect = higher value;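 active = compounds whose thallium flux B-score, printed positive for inhibition, exceeds three library SD while starting fluorescence stays within three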;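 note: channel opened by potassium depolarization with thallium stimulus after 20 min compound exposure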
# PHOSPHO1 inh: blocks human PHOSPHO1 phosphatase activity; recombinant PHOSPHO1, absorbance phosphatase assay; inhibition, % at 13.3 µM; hit rate 1.1% among 290,000; in the data active = inhibition above about 60%
# Target sequence (Q8TCT1 whole entry, looked up): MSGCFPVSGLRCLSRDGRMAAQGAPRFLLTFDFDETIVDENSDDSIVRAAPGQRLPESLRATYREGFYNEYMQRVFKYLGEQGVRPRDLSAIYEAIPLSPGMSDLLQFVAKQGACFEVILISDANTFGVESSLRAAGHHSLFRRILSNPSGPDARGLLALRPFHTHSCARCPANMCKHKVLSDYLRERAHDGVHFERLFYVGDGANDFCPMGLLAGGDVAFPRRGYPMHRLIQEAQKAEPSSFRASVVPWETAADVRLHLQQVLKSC
# KCNK3 inh: human KCNK3 channel inhibition, primary screen; AID 602410; CHO-KCNK3 thallium flux, FluxOR fluorescence; stronger effect = lower value; B-score at 10 µM; hit rate 0.84% among 340,000;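 active = B-score under library mean minus 4 SD, starting fluorescence ratio at most library mean plus 5 SD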;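 note: more negative B-score means stronger inhibition of thallium flux through KCNK3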
# hERG rescue: hERG (human) protection from proarrhythmic block | Q12809 | CHO-hERG, FluxOR thallium flux, dofetilide IC70 present | activation (rescue from dofetilide block), less the hit threshold, % at 10 µM | hit rate 0.51% among 310,000 | AID 1511;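 active = activation above the mean of controls blocked by dofetilide plus 5 SD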;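 note: thallium influx through hERG after potassium depolarization seen as dye fluorescence rise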
# * hit, by the source's call; i = inactive; nt = no result given. Sampled rows, rich in hits. Any-hit rate of the full collection: about 4%.
SMILES,KCNQ1 pot,KCNK9 block,KCNQ1 inh,PHOSPHO1 inh,KCNK3 inh,hERG rescue
O=C(c1cccc(Oc2ccc([N+](=O)[O-])cc2)c1)N1CCOCC1,i,i,i,63*,i,-7
Cc1ccc(S(=O)(=O)Nc2ccc3[nH]ccc3c2)cc1,i,i,i,29,i,-7
CCOc1c(OC(C)=O)ccc(/C=C/c2ccc3cccc(OC(C)=O)c3n2)c1[N+](=O)[O-],i,i,12*,43,i,-13
COc1cccc(CC(=O)Nc2nc3ccccc3[nH]2)c1,i,i,i,41,i,4.9*
C=CC1CN(C(=O)OCC(Cl)(Cl)Cl)C2CC3c4ccc(OC)cc4NC3C3CC1C2CO3 (centres undefined),i,i,7*,nt,nt,-17
O=C(NC(=S)N(Cc1ccccc1)Cc1ccccc1)c1ccccc1F,13*,i,i,46,i,16*
CCC(C(=O)N1CCN(Cc2ccc3c(c2)OCO3)CC1)n1c(=O)[nH]c2ccccc2c1=O (centres undefined),i,i,i,70*,i,-6
COc1cc(NC(=O)c2ccc(-c3cccc(F)c3)o2)ccc1NC(=O)c1ccccc1Cl,nt,nt,nt,nt,i,nt
COc1ccc(NC(=O)C(c2ccc(OC)cc2)N(Cc2ccco2)C(=O)CC2NC(=O)NC2=O)cc1 (centres undefined),i,i,i,4,i,-1
O=C1CC(O)(C(F)F)Oc2ccc3ccccc3c21 (centres undefined),i,i,i,67*,i,-5
CN(C)C=NC1=NN(c2cccc(C(F)(F)F)c2)CC1,i,i,i,97*,i,-2
O=C(c1ccco1)[C@@H]1[C@@H]2C(=O)N(c3ccc(Br)cc3)C(=O)[C@@H]2C2c3ccccc3C=CN21 (some centres undefined),nt,nt,nt,68*,i,nt
CCc1nnc(NC(=O)C2Cc3ccccc3CN2S(=O)(=O)CC)s1 (centres undefined),i,i,i,-38,i,-9
COc1ccc(C2(C(=O)Nc3ccc(C(=O)N4CCOCC4)cc3)CCOCC2)cc1,i,i,i,8,i,-8
CNC(=O)NCC12CC3CC(CC(C3)C1)C2,i,i,i,-14,i,5.1*
CCCCNC(=O)CSc1nc2ccc(C)cc2[nH]1,i,i,i,25,i,-9
COc1ccc(NC(=O)COc2ccc(N(C)S(=O)(=O)c3ccc(Cl)cc3)cc2)cc1,nt,nt,nt,nt,i,nt
N#CCCn1nc(-c2ccc(Cl)cc2)cc1Nc1ccccc1NC(=O)C(F)(F)F,i,i,6*,3,i,-14
N#Cc1c(-c2ccccc2)nc(SCC(=O)NC2CCCCC2)[nH]c1=O,i,i,i,-23,i,-10
CCOC(=O)C1=C(CSc2nc(C)ccc2C#N)OC(N)=C(C#N)C1c1cccc(OC)c1OC (centres undefined),i,i,i,76*,i,-12
CCOC(=O)C1=C(C)N=c2s/c(=C/c3cccc([N+](=O)[O-])c3O)c(=O)n2C1c1cc(OC)c(OC)c(OC)c1 (centres undefined),i,i,8*,-46,i,-16
COc1ccccc1C(=O)Nc1cc(Cl)ccc1O,i,i,i,19,i,-5
Cc1ccc(C)c(N(C)C(=O)c2ccc3c(=O)n4c(nc3c2)CCCCC4)c1,i,i,i,55,i,-9
CC(=O)Nc1ccc(NC(=S)Nc2ccc(Br)cc2)cc1,i,i,6*,-1,i,-14
NNc1ccc(Cl)c(C(=O)O)c1,i,i,i,88*,i,-8
SMILES,KCNQ1 pot,KCNK9 block,KCNQ1 inh,PHOSPHO1 inh,KCNK3 inh,hERG rescue
COc1cccc(/C=C/C(=O)Nc2cccc(C(C)=O)c2)c1OC,i,i,i,16,i,-3
O=C(Nc1nc(-c2ccccc2)cs1)NC1CCCCC1,i,i,i,7,i,-11
CCN(C(=O)CSc1nnc(-c2ccccc2Cl)n1N)c1c(N)n(Cc2ccccc2)c(=O)[nH]c1=O,nt,nt,nt,nt,i,nt
CCC(CC)C(=O)c1c[nH]c(C(=O)NCCCN2CCOCC2)c1,i,i,i,66*,i,-4
C=C[C@]1(C)C=C2CCC3[C@](C)(CCC[C@@]3(C)C(=O)O)C2CC1 (some centres undefined),9*,i,i,nt,i,0
O=C(CSc1nc(O)cc(=O)n1-c1ccccc1)c1ccc(Br)cc1,i,i,i,2,i,-8
CCOC(=O)CSc1ccc(S(=O)(=O)N(C)C2CCCCC2)cc1[N+](=O)[O-],i,i,i,16,-10*,-4
CCOc1ccccc1NC(=S)NCc1ccco1,i,i,i,82*,i,-12
O=C(NC(=S)Nc1ccccc1N1CCCC1)c1ccco1,12*,i,i,-57,i,3
COc1ccc(-c2csc3ncnc(N4CCN(Cc5ccccc5)CC4)c23)cc1,i,i,i,36,i,-20
CCOc1cc(/C=C2/NC(=O)NC2=O)cc(Br)c1OCc1ccc(C(=O)O)cc1,i,i,i,86*,i,-8
COc1cc2c(cc1OC)-c1cc(Nc3ccccc3Br)nc(=O)n1CC2,i,i,i,7,i,1
c1ccc(Cc2nn3c(Cn4nnc5ccccc54)nnc3s2)cc1,i,i,i,91*,i,-13
COc1cc(/C=C2\SC(c3ccccc3)=NC2=O)cc(Cl)c1O,i,i,i,39,-10*,-8
O=C(Nc1cccc([N+](=O)[O-])c1)Nc1cccs1,i,i,8*,-20,i,-32
N#Cc1c(NC(=O)CSc2ncnc3sccc23)oc(-c2ccco2)c1-c1ccco1,i,i,i,59,i,-8
Cc1ccc(-c2nc3ncccc3o2)cc1NC(=O)c1cc2ccccc2o1,i,i,i,5,i,-5
O=C(O)/C=C/c1cn(-c2ccccc2)nc1-c1cccc([N+](=O)[O-])c1,i,i,i,28,i,-5
CCn1c(SCc2nc3sc(C(=O)O)c(C)c3c(=O)[nH]2)nc2ccccc21,i,i,i,26,i,-23
Cn1c(=S)c2[nH]c(SCCN3CCCC3)nc2n(C)c1=O,i,-6.9*,i,25,i,-3
CCc1ccccc1OCCCCN1CCCCC1,i,i,i,30,i,0
COc1ccc(-c2c(-c3ccccc3)c(C(=O)C(=O)NCCCN(C)C)n3ccc4cc(OC)c(OC)cc4c23)cc1OC,i,i,i,-16,i,-9
CCOC(=O)C1CCCN(Cc2cn(C)nc2-c2ccc3c(c2)OCCO3)C1 (centres undefined),i,i,i,47,i,-8
O=C(NC(=S)Nc1ccc(N2CCCCC2)cc1)c1ccco1,9*,i,i,12,i,5.6*
COc1ccccc1N1CCN(Cc2ccc(OC)c(OC)c2OC)CC1,i,i,i,14,i,-8
CC(C)CSc1nc2c(c(=O)[nH]c(=O)n2C)n1CC(O)COc1cccc2ccccc12 (centres undefined),i,i,i,88*,i,-7
S=c1[nH]nc(-c2ccncc2)n1/N=C/C=C/c1ccccc1,i,i,i,93*,i,-15
